Calls of active or inactive are those of the source. The rule behind the calls is not given here.
Tested on: Human immunodeficiency virus 1
Assay: Antiviral activity against wild type HIV1 NL4-3 infected in human MT4 cells assessed as inhibition of virus-induced cytopathic effect after 5 days by MTT assay
Type: functional, organism-based
Settings: Human immunodeficiency virus 1, NL4-3, MT4, 120 h
Summary of the method: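 Lymphoid MT-4 cells infected with wild-type HIV-1 NL4-3. […] Values are means ± SD from at least three experiments.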

SMILES	EC50
Cc1c(N)nc(Nc2ccc(C#N)cc2)nc1[C@@H](C)c1c(F)cccc1F	1000 nM
CCCN(C)c1nc([C@H](C)c2c(F)cccc2F)c(C)c(=O)[nH]1	1.3 nM
CCCN(C)c1nc(C(C)c2c(F)cccc2F)c(C)c(=O)[nH]1 (racemic)	1.9 nM

Tested on: Human immunodeficiency virus 1
Assay: Antiviral activity against HIV1 harboring reverse transcriptase K103N mutant infected in human MT4 cells assessed as inhibition of virus-induced cytopathic effect after 5 days by MTT assay
Type: functional, organism-based
Settings: Human immunodeficiency virus 1, MT4, 120 h

SMILES	EC50
Cc1c(N)nc(Nc2ccc(C#N)cc2)nc1[C@@H](C)c1c(F)cccc1F	4500 nM
CCCN(C)c1nc([C@H](C)c2c(F)cccc2F)c(C)c(=O)[nH]1	11 nM
CCCN(C)c1nc(C(C)c2c(F)cccc2F)c(C)c(=O)[nH]1 (racemic)	16.5 nM

Tested on: Human immunodeficiency virus 1
Assay: Antiviral activity against HIV1 harboring reverse transcriptase Y181C mutant infected in human MT4 cells assessed as inhibition of virus-induced cytopathic effect after 5 days by MTT assay
Type: functional, organism-based
Settings: Human immunodeficiency virus 1, MT4, 120 h

SMILES	EC50
Cc1ccnc2c1NC(=O)c1cccnc1N2C1CC1 [NEVIRAPINE]	> 7500 nM
Cc1c(N)nc(Nc2ccc(C#N)cc2)nc1[C@@H](C)c1c(F)cccc1F	> 38000 nM
CCCN(C)c1nc([C@H](C)c2c(F)cccc2F)c(C)c(=O)[nH]1	13 nM
CCCN(C)c1nc(C(C)c2c(F)cccc2F)c(C)c(=O)[nH]1 (racemic)	17 nM

Tested on: Human immunodeficiency virus 1
Assay: Antiviral activity against HIV1 harboring reverse transcriptase Y188L mutant infected in human MT4 cells assessed as inhibition of virus-induced cytopathic effect after 5 days by MTT assay
Type: functional, organism-based
Settings: Human immunodeficiency virus 1, MT4, 120 h

SMILES	EC50
Cc1ccnc2c1NC(=O)c1cccnc1N2C1CC1 [NEVIRAPINE]	> 7500 nM
Cc1c(N)nc(Nc2ccc(C#N)cc2)nc1[C@@H](C)c1c(F)cccc1F	6500 nM
CCCN(C)c1nc([C@H](C)c2c(F)cccc2F)c(C)c(=O)[nH]1	28 nM
CCCN(C)c1nc(C(C)c2c(F)cccc2F)c(C)c(=O)[nH]1 (racemic)	49 nM

Tested on: not listed separately
Assay: Cytotoxicity against human MT4 cells after 5 days by MTT assay
Type: cell-based
Settings: not given
Summary of the method: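 Noninfected lymphoid MT-4 cells were exposed to compound. […] Values are means ± SD from at least three experiments.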

SMILES	CC50 at 120 h
Cc1ccnc2c1NC(=O)c1cccnc1N2C1CC1 [NEVIRAPINE]	7500 nM
Cc1c(N)nc(Nc2ccc(C#N)cc2)nc1[C@@H](C)c1c(F)cccc1F	38000 nM
CCCN(C)c1nc([C@H](C)c2c(F)cccc2F)c(C)c(=O)[nH]1	75000 nM
CCCN(C)c1nc(C(C)c2c(F)cccc2F)c(C)c(=O)[nH]1 (racemic)	> 78000 nM

Tested on: not listed separately
Assay: Selectivity index, ratio of CC50 for human MT4 cells to EC50 for wild type HIV1 NL4-3
Type: toxicity, cell-based
Settings: read-out: Ratio CC50/EC50

SMILES	selectivity ratio
Cc1ccnc2c1NC(=O)c1cccnc1N2C1CC1 [NEVIRAPINE]	58
Cc1c(N)nc(Nc2ccc(C#N)cc2)nc1[C@@H](C)c1c(F)cccc1F	40
CCCN(C)c1nc([C@H](C)c2c(F)cccc2F)c(C)c(=O)[nH]1	58000
CCCN(C)c1nc(C(C)c2c(F)cccc2F)c(C)c(=O)[nH]1 (racemic)	> 41000

Tested on: Human immunodeficiency virus 1
Assay: Resistance ratio of EC50 for HIV1 harboring reverse transcriptase K103N mutant to EC50 for wild type HIV1 NL4-3
Type: functional
Settings: not given
Summary of the method: (§1)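 MT-4 cells, MTT read-out of HIV-induced cytopathic effect; fold resistance calculated as EC50 against the drug-resistant strain divided by EC50 against WT NL4-3; EC50 values are means ± SD from at least three experiments.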

SMILES	Ratio EC50
Cc1ccnc2c1NC(=O)c1cccnc1N2C1CC1 [NEVIRAPINE]	47
Cc1c(N)nc(Nc2ccc(C#N)cc2)nc1[C@@H](C)c1c(F)cccc1F	4
CCCN(C)c1nc([C@H](C)c2c(F)cccc2F)c(C)c(=O)[nH]1	8
CCCN(C)c1nc(C(C)c2c(F)cccc2F)c(C)c(=O)[nH]1 (racemic)	9

Tested on: Human immunodeficiency virus 1
Assay: Resistance ratio of EC50 for HIV1 harboring reverse transcriptase Y181C mutant to EC50 for wild type HIV1 NL4-3
Type: functional
Settings: not given
Summary of the method: as §1

SMILES	Ratio EC50
CCCN(C)c1nc([C@H](C)c2c(F)cccc2F)c(C)c(=O)[nH]1	10
CCCN(C)c1nc(C(C)c2c(F)cccc2F)c(C)c(=O)[nH]1 (racemic)	9

Tested on: Human immunodeficiency virus 1
Assay: Resistance ratio of EC50 for HIV1 harboring reverse transcriptase Y188L mutant to EC50 for wild type HIV1 NL4-3
Type: functional
Settings: not given
Summary of the method: as §1

SMILES	Ratio EC50
Cc1c(N)nc(Nc2ccc(C#N)cc2)nc1[C@@H](C)c1c(F)cccc1F	6
CCCN(C)c1nc([C@H](C)c2c(F)cccc2F)c(C)c(=O)[nH]1	22
CCCN(C)c1nc(C(C)c2c(F)cccc2F)c(C)c(=O)[nH]1 (racemic)	26

Tested on: Human immunodeficiency virus 1
Assay: Resistance ratio of ID50 for HIV1 reverse transcriptase K103N mutant to ID50 HIV1 wild type reverse transcriptase
Settings: not given

SMILES	Ratio
Cc1ccnc2c1NC(=O)c1cccnc1N2C1CC1 [NEVIRAPINE]	20
Cc1c(N)nc(Nc2ccc(C#N)cc2)nc1[C@@H](C)c1c(F)cccc1F	1.3
CCCN(C)c1nc([C@H](C)c2c(F)cccc2F)c(C)c(=O)[nH]1	48
CCCN(C)c1nc(C(C)c2c(F)cccc2F)c(C)c(=O)[nH]1 (racemic)	6

Tested on: Human immunodeficiency virus 1
Assay: Resistance ratio of ID50 for HIV1 reverse transcriptase L100I mutant to ID50 HIV1 wild type reverse transcriptase
Settings: not given

SMILES	Ratio
CCCN(C)c1nc([C@H](C)c2c(F)cccc2F)c(C)c(=O)[nH]1	50
CCCN(C)c1nc(C(C)c2c(F)cccc2F)c(C)c(=O)[nH]1 (racemic)	6

Tested on: Human immunodeficiency virus 1
Assay: Resistance ratio of ID50 for HIV1 reverse transcriptase Y181I mutant to ID50 HIV1 wild type reverse transcriptase
Settings: not given

SMILES	Ratio
Cc1ccnc2c1NC(=O)c1cccnc1N2C1CC1 [NEVIRAPINE]	87
CCCN(C)c1nc([C@H](C)c2c(F)cccc2F)c(C)c(=O)[nH]1	200
CCCN(C)c1nc(C(C)c2c(F)cccc2F)c(C)c(=O)[nH]1 (racemic)	40

Tested on: Human immunodeficiency virus 1
Assay: Resistance ratio of ID50 for HIV1 reverse transcriptase V106A mutant to ID50 HIV1 wild type reverse transcriptase
Settings: not given

SMILES	Ratio
Cc1c(N)nc(Nc2ccc(C#N)cc2)nc1[C@@H](C)c1c(F)cccc1F	0.3
CCCN(C)c1nc([C@H](C)c2c(F)cccc2F)c(C)c(=O)[nH]1	1.5
CCCN(C)c1nc(C(C)c2c(F)cccc2F)c(C)c(=O)[nH]1 (racemic)	0.6

Tested on: Human immunodeficiency virus 1
Assay: Resistance ratio of ID50 for HIV1 reverse transcriptase Y188L mutant to ID50 HIV1 wild type reverse transcriptase
Settings: not given

SMILES	Ratio
Cc1c(N)nc(Nc2ccc(C#N)cc2)nc1[C@@H](C)c1c(F)cccc1F	3
CCCN(C)c1nc([C@H](C)c2c(F)cccc2F)c(C)c(=O)[nH]1	100
CCCN(C)c1nc(C(C)c2c(F)cccc2F)c(C)c(=O)[nH]1 (racemic)	50

Biological target: Human immunodeficiency virus type 1 reverse transcriptase (Human immunodeficiency virus 1) (UniProt Q72547)
Assay: Noncompetitive inhibition of HIV1 wild type reverse transcriptase using varying concentration of varying polyrA/oligodT by steady state kinetic analysis
Settings: not given
Summary of the method: (§2)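 Recombinant RT (WT or K103N), RNA-dependent DNA polymerase activity with poly(rA)/oligo(dT) 10:1 and [3H]-dTTP (1 Ci/mmol), 8% final DMSO; steady-state kinetics at fixed inhibitor concentrations, one substrate (nucleic acid or nucleotide) varied while the other kept saturating.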

SMILES	inhibition
CCCN(C)c1nc([C@H](C)c2c(F)cccc2F)c(C)c(=O)[nH]1	Active

Biological target: Human immunodeficiency virus type 1 reverse transcriptase (Human immunodeficiency virus 1) (UniProt Q72547)
Assay: Noncompetitive inhibition of HIV1 wild type reverse transcriptase using varying concentration of [3H]dTTP by steady state kinetic analysis
Settings: not given
Summary of the method: as §2

SMILES	inhibition
CCCN(C)c1nc([C@H](C)c2c(F)cccc2F)c(C)c(=O)[nH]1	Active

Tested on: Human immunodeficiency virus type 1 reverse transcriptase (Human immunodeficiency virus 1), Q72547 [K103N]
Assay: Noncompetitive inhibition of HIV1 reverse transcriptase K103N mutant using varying concentration of varying polyrA/oligodT by steady state kinetic analysis
Settings: not given
Summary of the method: as §2

SMILES	inhibition
CCCN(C)c1nc([C@H](C)c2c(F)cccc2F)c(C)c(=O)[nH]1	Active

Tested on: Human immunodeficiency virus type 1 reverse transcriptase (Human immunodeficiency virus 1), Q72547 [K103N]
Assay: Noncompetitive inhibition of HIV1 reverse transcriptase K103N mutant using varying concentration of [3H]dTTP by steady state kinetic analysis
Settings: not given
Summary of the method: as §2

SMILES	inhibition
CCCN(C)c1nc([C@H](C)c2c(F)cccc2F)c(C)c(=O)[nH]1	Active

Biological target: Human immunodeficiency virus type 1 reverse transcriptase (Human immunodeficiency virus 1) (UniProt Q72547)
Settings: not given

SMILES	ID50
Cc1c(N)nc(Nc2ccc(C#N)cc2)nc1[C@@H](C)c1c(F)cccc1F	180 nM
CCCN(C)c1nc([C@H](C)c2c(F)cccc2F)c(C)c(=O)[nH]1	2 nM
CCCN(C)c1nc(C(C)c2c(F)cccc2F)c(C)c(=O)[nH]1 (racemic)	30 nM

Tested on: Human immunodeficiency virus type 1 reverse transcriptase (Human immunodeficiency virus 1), Q72547 [K103N]
Settings: not given

SMILES	ID50
Cc1c(N)nc(Nc2ccc(C#N)cc2)nc1[C@@H](C)c1c(F)cccc1F	240 nM
CCCN(C)c1nc([C@H](C)c2c(F)cccc2F)c(C)c(=O)[nH]1	96 nM
CCCN(C)c1nc(C(C)c2c(F)cccc2F)c(C)c(=O)[nH]1 (racemic)	174 nM

Tested on: Human immunodeficiency virus type 1 reverse transcriptase (Human immunodeficiency virus 1), Q72547 [L100I]
Settings: not given

SMILES	ID50
Cc1c(N)nc(Nc2ccc(C#N)cc2)nc1[C@@H](C)c1c(F)cccc1F	> 15000 nM
CCCN(C)c1nc([C@H](C)c2c(F)cccc2F)c(C)c(=O)[nH]1	96 nM
CCCN(C)c1nc(C(C)c2c(F)cccc2F)c(C)c(=O)[nH]1 (racemic)	177 nM

Tested on: Human immunodeficiency virus type 1 reverse transcriptase (Human immunodeficiency virus 1), Q72547 [Y181I]
Settings: not given

SMILES	ID50
Cc1c(N)nc(Nc2ccc(C#N)cc2)nc1[C@@H](C)c1c(F)cccc1F	> 20000 nM
CCCN(C)c1nc([C@H](C)c2c(F)cccc2F)c(C)c(=O)[nH]1	450 nM
CCCN(C)c1nc(C(C)c2c(F)cccc2F)c(C)c(=O)[nH]1 (racemic)	1260 nM

Tested on: Human immunodeficiency virus type 1 reverse transcriptase (Human immunodeficiency virus 1), Q72547 [V106A]
Settings: not given

SMILES	ID50
Cc1c(N)nc(Nc2ccc(C#N)cc2)nc1[C@@H](C)c1c(F)cccc1F	64 nM
CCCN(C)c1nc([C@H](C)c2c(F)cccc2F)c(C)c(=O)[nH]1	3 nM
CCCN(C)c1nc(C(C)c2c(F)cccc2F)c(C)c(=O)[nH]1 (racemic)	19 nM

Reference: ChEMBL document CHEMBL2034813, “2-(Alkyl/aryl)amino-6-benzylpyrimidin-4(3H)-ones as inhibitors of wild-type and mutant HIV-1: enantioselectivity studies” (J Med Chem, 2012)
